We go through one compound from ChEMBL document CHEMBL1833906, “Design and evaluation of a novel fluorescent CB2 ligand as probe for receptor visualization in immune cells” (Bioorg Med Chem Lett, 2011).

Active and inactive are the calls of the source. No cut-off for these calls is given here.

Test [1] has as its target Cannabinoid receptor 1 (Homo sapiens) (UniProt P21554). In words: Displacement of [3H]-CP55940 from cannabinoid CB1 receptor at 10 uM. The method, boiled down:
(§1)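 Single-point competitive radioligand binding screen at 10 µM test concentration, measured as % inhibition of radioligand binding. Radioligands: [3H]CP55940 for CB1, [3H]ketanserin for 5-HT2A, [3H]mesulergine for 5-HT2C. Run by the NIMH Psychoactive Drug Screening Program.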
(In general: Displacement assays read how much labelled ligand stays bound in the presence of the test substance.)

The target of test [2] is 5-hydroxytryptamine receptor 2A (Homo sapiens) (UniProt P28223). In words: Displacement of [3H]-kentanserin from 5HT2A receptor at 10 uM. Put shortly: as §1
Test [3] deals with T1, 5-hydroxytryptamine receptor 2C (Homo sapiens) (UniProt P28335).
T1 sequence (whole entry): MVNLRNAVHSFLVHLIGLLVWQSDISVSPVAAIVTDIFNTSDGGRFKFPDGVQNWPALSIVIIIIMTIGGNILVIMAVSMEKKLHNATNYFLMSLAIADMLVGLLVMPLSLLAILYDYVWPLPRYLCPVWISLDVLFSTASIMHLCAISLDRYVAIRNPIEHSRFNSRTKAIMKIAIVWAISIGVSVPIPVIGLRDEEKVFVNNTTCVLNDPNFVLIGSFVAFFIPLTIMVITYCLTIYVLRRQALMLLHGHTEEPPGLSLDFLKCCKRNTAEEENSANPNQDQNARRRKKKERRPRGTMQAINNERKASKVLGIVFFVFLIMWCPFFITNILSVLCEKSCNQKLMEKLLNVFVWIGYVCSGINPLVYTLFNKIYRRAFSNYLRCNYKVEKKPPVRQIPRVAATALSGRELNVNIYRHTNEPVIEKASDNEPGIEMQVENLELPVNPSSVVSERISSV
The test is described as follows: Displacement of [3H]-mesulergine from 5HT2C receptor at 10 uM. Put shortly: as §1

For test [4], the target named is Cannabinoid receptor 2 (Homo sapiens, UniProt P34972). In words: Displacement of [3H]-CP55940 from human recombinant cannabinoid CB2 receptor expressed in CHO-K1 cells. In kind it is cell-based.
Test [5] has as its target Cannabinoid receptor 2 (Mus musculus) (UniProt P47936). The test is described as follows: Binding affinity to cannabinoid CB2 receptor in non transfected BALB/c mouse CD4+ T cells at 5 uM after 30 mins […] by confocal microscopic analysis. In kind it is cell-based. As to conditions: T-cell.
The target is the same in test [6]. The test is described as follows: Binding affinity to cannabinoid CB2 receptor in non transfected BALB/c mouse CD4+ T cells at 1 uM after 30 mins using PE-conjugated […] antibody staining by confocal microscopic analysis. In kind it is cell-based. The conditions noted are these: T-cell. The method, boiled down:
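T cells were purified from peripheral lymph nodes of BALB/c mice and stained with PE-conjugated anti-CD4 antibody plus NBD-labelled probe at 0.1, 1.0 or 5 µM. Incubation on ice for 30 min is stated for the 5 µM condition. CD4+ cells were imaged by confocal microscopy (x40).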

Test [7] shares this target. The test is described as follows: Binding affinity to cannabinoid CB2 receptor in non transfected BALB/c mouse CD4+ T cells at 0.1 uM after 30 mins using […] by confocal microscopic analysis. In kind it is cell-based. As to conditions: T-cell.
Test [8] shares this target. The test is described as follows: Binding affinity to cannabinoid CB2 receptor in non transfected BALB/c mouse CD4+ T cells after 30 mins […] by confocal microscopic analysis in presence of CB2 receptor agonist GW842166X. As to conditions: T-cell. Type of test: cell-based.
Test [9] has the same target. In words: Binding affinity to cannabinoid CB2 receptor in mouse B lymphocytes at 5 uM after 30 mins using PE-conjugated anti-B220 antibody staining by flow cytometric analysis. Type of test: cell-based. Put shortly: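 Lung mononuclear cells from mice were prepared by collagenase digestion of lung tissue. They were stained with PE-conjugated anti-B220 antibody and NBD-labelled probe at 5 µM on ice for 30 min, then analysed by flow cytometry.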
(In general: In flow cytometry, cells or beads pass a laser one at a time.)

Test [10] shares this target. The test is described as follows: Binding affinity to cannabinoid CB2 receptor in mouse B lymphocytes at 5 uM after 30 mins using PE-conjugated anti-B220 antibody staining by flow cytometric analysis in presence of GW842166X. In kind it is cell-based. Put shortly:
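Mouse lung mononuclear cells, prepared by collagenase digestion, were first preincubated on ice for 5 min with the CB2 agonist GW842166X at 100 µM. They were then stained with PE-conjugated anti-B220 antibody and NBD-labelled probe at 5 µM on ice for 30 min, and analysed by flow cytometry.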

Chain of Cannabinoid receptor 2 (Mus musculus) (P47936 whole entry): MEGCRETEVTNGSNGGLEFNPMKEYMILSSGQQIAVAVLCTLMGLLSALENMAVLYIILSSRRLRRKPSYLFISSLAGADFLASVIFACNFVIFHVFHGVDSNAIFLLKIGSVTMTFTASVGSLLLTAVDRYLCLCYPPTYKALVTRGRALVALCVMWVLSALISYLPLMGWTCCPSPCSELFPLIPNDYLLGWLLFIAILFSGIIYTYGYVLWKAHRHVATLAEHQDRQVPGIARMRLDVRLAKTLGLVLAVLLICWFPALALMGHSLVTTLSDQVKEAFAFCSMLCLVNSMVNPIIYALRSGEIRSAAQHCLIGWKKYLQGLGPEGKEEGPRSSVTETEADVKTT
Chain of Cannabinoid receptor 1 (Homo sapiens) (P21554 whole entry): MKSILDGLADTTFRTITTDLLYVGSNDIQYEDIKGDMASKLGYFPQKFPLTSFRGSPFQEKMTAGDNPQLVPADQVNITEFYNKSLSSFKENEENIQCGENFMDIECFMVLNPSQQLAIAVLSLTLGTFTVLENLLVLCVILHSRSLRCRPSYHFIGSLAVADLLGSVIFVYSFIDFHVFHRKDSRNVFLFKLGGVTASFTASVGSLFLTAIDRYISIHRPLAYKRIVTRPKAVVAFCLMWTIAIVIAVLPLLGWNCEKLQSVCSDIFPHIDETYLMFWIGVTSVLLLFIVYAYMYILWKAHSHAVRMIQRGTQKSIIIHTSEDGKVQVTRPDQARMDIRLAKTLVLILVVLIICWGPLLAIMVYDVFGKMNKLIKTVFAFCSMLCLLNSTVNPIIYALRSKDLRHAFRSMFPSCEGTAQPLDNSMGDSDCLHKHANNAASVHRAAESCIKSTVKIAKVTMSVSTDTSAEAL
Chain of 5-hydroxytryptamine receptor 2A (Homo sapiens) (P28223 whole entry): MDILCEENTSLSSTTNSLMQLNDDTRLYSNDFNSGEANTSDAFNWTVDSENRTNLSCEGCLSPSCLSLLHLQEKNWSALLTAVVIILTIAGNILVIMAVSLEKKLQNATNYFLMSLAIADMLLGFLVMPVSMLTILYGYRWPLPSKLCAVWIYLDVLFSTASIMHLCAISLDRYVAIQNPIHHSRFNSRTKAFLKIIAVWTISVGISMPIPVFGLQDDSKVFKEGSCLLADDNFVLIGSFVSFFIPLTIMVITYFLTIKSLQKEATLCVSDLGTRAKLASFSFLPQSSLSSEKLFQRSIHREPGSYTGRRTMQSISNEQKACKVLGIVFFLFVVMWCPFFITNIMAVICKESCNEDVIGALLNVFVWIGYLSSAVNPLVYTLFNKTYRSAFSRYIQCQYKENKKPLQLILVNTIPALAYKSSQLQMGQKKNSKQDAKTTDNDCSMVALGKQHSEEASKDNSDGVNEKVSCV
Chain of Cannabinoid receptor 2 (P34972 whole entry): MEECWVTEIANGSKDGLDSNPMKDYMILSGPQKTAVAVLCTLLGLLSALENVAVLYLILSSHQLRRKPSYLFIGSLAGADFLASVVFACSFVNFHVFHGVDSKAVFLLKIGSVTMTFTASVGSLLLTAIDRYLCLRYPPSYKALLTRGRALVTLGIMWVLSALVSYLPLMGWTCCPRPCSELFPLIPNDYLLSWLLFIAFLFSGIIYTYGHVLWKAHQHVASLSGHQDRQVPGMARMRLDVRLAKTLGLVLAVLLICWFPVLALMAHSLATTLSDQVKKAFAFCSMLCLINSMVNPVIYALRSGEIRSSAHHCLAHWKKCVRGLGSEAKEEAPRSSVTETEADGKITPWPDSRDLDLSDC

In general, inhibition refers to the relative decrease from the control value, in per cent. Read a high inhibition as a response far below the control. By Ki is commonly meant a measure of affinity in units of concentration, obtained from inhibition or displacement. For the compound `CCCCCN1C(=O)/C(=N\NC(=O)CN(C)c2ccc([N+](=O)[O-])c3nonc23)c2ccc(OC)cc21`, the inhibition in test [1], in test [2] and in [3] was below 40% each time. Besides, the Ki in test [4] was 387 nM. In addition, the outcome in test [5] and in [9] was Active. Besides, the result in test [6], in [7], in test [8] and in [10] was inactive.
